# In ChEMBL document CHEMBL1141265, “Flavonoids as opioid receptor ligands: identification and preliminary structure-activity relationships” (J Nat Prod, 2007):
# The source made the active and inactive calls. No cut-off for these calls is given here.
# Columns and labels:
# [1] = target: Kappa-type opioid receptor (Homo sapiens) (UniProt P41145); assay: Antagonist activity at human kappa opioid receptor expressed in CHO cells by [35S]GTP-gamma-S assay; format: functional, cell-based
# In short: (§1)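 Ke from rightward shift of the agonist concentration–response curve (DAMGO μ, DPDPE δ, U69,593 κ) by one fixed concentration of test compound; membranes from stably transfected CHO cells, 0.1 nM [35S]GTPγS, 10 μM GDP, 50 mM HEPES pH 7.4, 1 h room temperature, duplicates, filtration then scintillation counting; EC50s by three-parameter logistic fit, Ke = [L]/[(A′/A) − 1].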
# [2] = target: Mu-type opioid receptor (Homo sapiens) (UniProt P35372); assay: Antagonist activity at human mu opioid receptor expressed in CHO cells by [35S]GTP-gamma-S assay; format: functional, cell-based
# Chain of Mu-type opioid receptor (Homo sapiens) (P35372 whole entry): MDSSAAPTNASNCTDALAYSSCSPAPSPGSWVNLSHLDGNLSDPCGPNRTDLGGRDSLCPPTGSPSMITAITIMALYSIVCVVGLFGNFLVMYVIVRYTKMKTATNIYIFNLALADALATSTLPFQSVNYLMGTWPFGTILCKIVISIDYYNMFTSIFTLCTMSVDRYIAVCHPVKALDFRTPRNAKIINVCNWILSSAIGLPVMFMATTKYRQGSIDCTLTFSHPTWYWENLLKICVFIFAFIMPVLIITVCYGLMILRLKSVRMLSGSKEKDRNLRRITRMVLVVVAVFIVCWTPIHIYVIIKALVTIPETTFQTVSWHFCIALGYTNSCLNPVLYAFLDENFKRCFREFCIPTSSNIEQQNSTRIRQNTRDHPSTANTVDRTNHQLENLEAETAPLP
# [3] = target: T1, Delta-type opioid receptor (Homo sapiens, UniProt P41143); assay: Antagonist activity at human delta opioid receptor expressed in CHO cells by [35S]GTPgammaS assay; format: functional, cell-based; in short: as §1
# T1 sequence (P41143 whole entry): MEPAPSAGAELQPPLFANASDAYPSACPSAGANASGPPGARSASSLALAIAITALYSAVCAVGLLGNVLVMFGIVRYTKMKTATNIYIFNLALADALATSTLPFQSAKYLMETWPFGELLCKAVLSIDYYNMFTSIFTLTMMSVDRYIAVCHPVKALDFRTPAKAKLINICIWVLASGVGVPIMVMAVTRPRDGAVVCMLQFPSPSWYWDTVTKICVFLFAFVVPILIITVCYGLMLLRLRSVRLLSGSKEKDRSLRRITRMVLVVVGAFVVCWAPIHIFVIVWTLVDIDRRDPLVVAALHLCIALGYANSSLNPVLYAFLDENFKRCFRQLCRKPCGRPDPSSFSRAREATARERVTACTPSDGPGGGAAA
# [4] = Selectivity for antagonist activity at human mu opioid receptor to kappa opioid receptor expressed in CHO cells by [35S]GTP-gamma-S assay; format: functional
# [5] = Selectivity for antagonist activity at human delta opioid receptor to kappa opioid receptor expressed in CHO cells by [35S]GTP-gamma-S assay; format: functional
# [6] = Agonist activity at opioid receptor relative to U69,593; format: functional
# [7] = target: Kappa-type opioid receptor (Homo sapiens) (UniProt P41145); assay: Intrinsic activity at human kappa opioid receptor expressed in CHO cells upto 10 uM by [35S]GTP-gamma-S assay; format: functional, cell-based
# In short: (§2)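 Screened at 10 μM for agonist or inverse-agonist activity on CHO membrane homogenates expressing human δ, κ or μ receptor; 0.1 nM [35S]GTPγS, 1 μM GDP, 50 mM HEPES pH 7.4, 1 h room temperature, duplicates; bound label separated by vacuum filtration over GF-B, scintillation counted, normalized to vehicle basal binding; subtype-selective agonist run as positive control.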
# [8] = target: Mu-type opioid receptor (Homo sapiens) (UniProt P35372); assay: Intrinsic activity at human […] mu receptor expressed in CHO cells upto 10 uM by [35S]GTP-gamma-S assay; format: functional, cell-based; in short: as §2
# [9] = target: T1, Delta-type opioid receptor; assay: Intrinsic activity at human delta opioid receptor expressed in CHO cells upto 10 uM by [35S]GTP-gamma-S assay; format: functional, cell-based; in short: as §2
# [10] = target: T1, Delta-type opioid receptor; assay: Binding affinity to delta opioid receptor
# [11] = Binding affinity to opiate receptor
# Chain of Kappa-type opioid receptor (Homo sapiens) (P41145 whole entry): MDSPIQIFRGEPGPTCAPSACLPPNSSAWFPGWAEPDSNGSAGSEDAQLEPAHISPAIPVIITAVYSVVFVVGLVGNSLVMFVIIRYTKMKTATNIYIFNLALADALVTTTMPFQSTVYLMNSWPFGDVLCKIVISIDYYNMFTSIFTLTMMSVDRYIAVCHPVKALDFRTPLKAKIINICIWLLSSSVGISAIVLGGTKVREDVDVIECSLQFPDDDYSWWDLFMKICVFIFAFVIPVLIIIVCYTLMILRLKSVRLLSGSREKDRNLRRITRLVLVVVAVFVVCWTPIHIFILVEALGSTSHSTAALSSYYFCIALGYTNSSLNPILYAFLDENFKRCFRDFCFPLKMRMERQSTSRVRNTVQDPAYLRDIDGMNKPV
compound,measurement,setting,value
O=c1cc(-c2ccc(O)cc2)oc2cc(O)ccc12,Ke,[1],1610 nM
same,Ke,[2],480 nM
same,Ke,[3],2090 nM
same,Antagonist selectivity ratio,[4],0.3
same,Ratio Ki,[5],1.3
COc1ccc([C@@H]2CC(=O)c3c(O)cc(O)cc3O2)cc1O,Ke,[1],> 10000 nM
same,Ke,[2],> 10000 nM
same,Ke,[3],> 10000 nM
Oc1cc(O)c2c(c1)O[C@H](c1ccc(O)c(O)c1)[C@H](O)C2,Intrinsic activity,[6],inactive
O=C1CC(c2ccc(O)cc2)Oc2ccccc21 (stereo not drawn) [4'-HYDROXY-FLAVANONE],Ke,[1],550 nM
same,Ke,[2],590 nM
same,Ke,[3],3490 nM
same,Antagonist selectivity ratio,[4],1.1
same,Ratio Ki,[5],6.3
Oc1cc(O)c2c(c1)O[C@@H](c1ccc(O)c(O)c1)[C@@H](O)C2 [(+)-EPICATECHIN],Ke,[1],5810 nM
same,Ke,[2],3020 nM
same,Ke,[3],2170 nM
same,Antagonist selectivity ratio,[4],0.52
same,Ratio Ki,[5],0.37
same,Intrinsic activity,[6],inactive
O=C1c2c(O)cc(O)cc2O[C@H](c2ccc(O)c(O)c2)[C@H]1O [(+)-TAXIFOLIN],Ke,[1],3280 nM
same,Ke,[2],3070 nM
same,Ke,[3],3820 nM
same,Antagonist selectivity ratio,[4],0.93
same,Ratio Ki,[5],1.2
O=C(O[C@@H]1Cc2c(O)cc(O)cc2O[C@H]1c1ccc(O)c(O)c1)c1cc(O)c(O)c(O)c1 [(-)-CATECHINGALLATE],Ke,[1],220 nM
same,Ke,[2],210 nM
same,Ke,[3],950 nM
same,Antagonist selectivity ratio,[4],0.95
same,Ratio Ki,[5],4.3
same,Intrinsic activity,[7],inactive
same,Intrinsic activity,[8],inactive
same,Intrinsic activity,[9],inactive
Oc1cc(O)c2c(c1)O[C@@H](c1ccc(O)c(O)c1)[C@H](O)C2 [(-)-CATECHIN],Ke,[1],3600 nM
same,Ke,[2],2400 nM
same,Ke,[3],1770 nM
same,Antagonist selectivity ratio,[4],0.67
same,Ratio Ki,[5],0.49
same,Emax,[6],18%
O=c1cc(-c2ccc(O)c(-c3c(O)cc(O)c4c(=O)cc(-c5ccc(O)cc5)oc34)c2)oc2cc(O)cc(O)c12 [AMENTOFLAVONE],Ki,[10],0.036 µM
same,Ke,[1],490 nM
same,Ke,[2],> 10000 nM
same,Ke,[3],6000 nM
same,Antagonist selectivity ratio,[4],>20
same,Ratio Ki,[5],12
same,Intrinsic activity,[7],inactive
same,Intrinsic activity,[8],inactive
same,Intrinsic activity,[9],inactive
O=c1cc(-c2ccc(O)cc2)oc2cc(O)cc(O)c12 [APIGENIN],Ke,[1],410 nM
same,Ke,[2],410 nM
same,Ke,[3],970 nM
same,Antagonist selectivity ratio,[4],1
same,Ratio Ki,[5],2.4
same,Intrinsic activity,[7],inactive
same,Intrinsic activity,[8],inactive
same,Intrinsic activity,[9],inactive
Oc1cc(O)c2c(c1)O[C@H](c1ccc(O)c(O)c1)[C@@H](O)C2 [CIANIDANOL],Ke,[1],320 nM
same,Ke,[2],> 10000 nM
same,Ke,[3],1180 nM
same,Ratio pKi,[4],>31
same,Ratio pKi,[5],3.7
same,Intrinsic activity,[6],inactive
O=C(O[C@@H]1Cc2c(O)cc(O)cc2O[C@@H]1c1ccc(O)c(O)c1)c1cc(O)c(O)c(O)c1 [EPICATECHIN GALLATE],Ke,[1],1900 nM
same,Ke,[2],1500 nM
same,Ke,[3],1700 nM
same,Antagonist selectivity ratio,[4],0.79
same,Ratio Ki,[5],0.89
same,Intrinsic activity,[7],inactive
same,Intrinsic activity,[8],inactive
same,Intrinsic activity,[9],inactive
same,IC50,[11],0.036 µM
Oc1cc(O)c2c(c1)O[C@H](c1cc(O)c(O)c(O)c1)[C@H](O)C2 [EPIGALLOCATECHIN],Ke,[1],250 nM
same,Ke,[2],300 nM
same,Ke,[3],1990 nM
same,Antagonist selectivity ratio,[4],1.2
same,Ratio Ki,[5],8
same,Intrinsic activity,[7],inactive
same,Intrinsic activity,[8],inactive
same,Intrinsic activity,[9],inactive
O=c1c(O[C@@H]2O[C@H](CO)[C@H](O)[C@H](O)[C@H]2O)c(-c2ccc(O)c(O)c2)oc2cc(O)cc(O)c12 [HYPEROSIDE],Ke,[1],340 nM
same,Ke,[2],390 nM
same,Ke,[3],9070 nM
same,Antagonist selectivity ratio,[4],1.1
same,Ratio Ki,[5],27
CC(C)[C@@H](CN1CC[C@@](C)(c2cccc(O)c2)[C@@H](C)C1)NC(=O)[C@H]1Cc2ccc(O)cc2CN1 [JDTIC],Antagonist selectivity ratio,[4],1250
same,Ratio Ki,[5],3800
O=C1C[C@@H](c2ccc(O)cc2)Oc2cc(O)cc(O)c21 [NARINGENIN],Ke,[1],1700 nM
same,Ke,[2],2300 nM
same,Ke,[3],3680 nM
same,Antagonist selectivity ratio,[4],1.4
same,Ratio Ki,[5],2.2
Oc1ccc2c3c1O[C@H]1c4[nH]c5c(c4C[C@@]4(O)[C@@H](C2)N(CC2CC2)CC[C@]314)C[C@@]1(O)[C@H]2Cc3ccc(O)c4c3[C@@]1(CCN2CC1CC1)[C@H]5O4 [NORBINALTORPHIMINE],Antagonist selectivity ratio,[4],520
same,Ratio Ki,[5],580
